The values below come from ChEMBL document CHEMBL1154067, “Antiviral and cytotoxic activities of aminoarylazo compounds and aryltriazene derivatives” (Bioorg Med Chem, 2009).

Series [1] relates to MT4. In words: Cytotoxicity against human MT4 cells after 96 hrs by MTT assay. The settings on record: mt4, 96 h. In kind it is cell-based. In short, it runs like this: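 Exponentially growing mock-infected MT-4 seeded at 1 × 10^5 cells/mL in RPMI-1640 with 10% FCS, penicillin and streptomycin. Incubated with or without serial compound dilutions at 37 °C, 5% CO2. Viability by MTT after 96 h. CC50 = concentration reducing viability 50%.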

The nature of series [2]: Cytotoxicity against MDBK cells after 48 to 96 hrs by MTT assay. The series is classed as cell-based, Bos taurus. The note with it: cattle, mdbk. In short, it runs like this:
(§1)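 Mock-infected cells in maintenance medium, MDBK at 6 × 10^5 and BHK at 1 × 10^6 cells/mL initial density, with or without serial compound dilutions. Run in parallel with antiviral assays. Viability by MTT after 48–96 h at 37 °C, 5% CO2. CC50 = concentration reducing viability 50%.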

In series [3] the test system is Bovine viral diarrhea virus 1. In words: Antiviral activity against Bovine viral diarrhea virus infected in MDBK cells assessed as inhibition of virus-induced cytopathicity after 3 to 4 days by MTT assay. In kind it is functional, organism-based. The settings on record: Bovine viral diarrhea virus isolates and strains. Background: Cytopathic effects are the visible damage that an infection or toxin causes in cultured cells.

Series [4] relates to Yellow fever virus. In words: Antiviral activity against Yellow fever virus infected in BHK-21 cells assessed as inhibition of virus-induced cytopathicity after 3 to 4 days by MTT assay. In kind it is functional, organism-based.
The subject of series [5] is Mammalian orthoreovirus 1. In words: Antiviral activity against Reovirus-1 infected in BHK-21 cells assessed as inhibition of virus-induced cytopathicity after 3 to 4 days by MTT assay. The series is classed as functional, organism-based. The note with it: Mammalian orthoreovirus 1, BHK-21. An outline of the steps: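 BHK-21 cells seeded at 5 × 10^4 cells/well, grown overnight to confluent monolayers at 37 °C in 5% CO2, then infected at m.o.i. 0.01 in serum-free medium. One hour later, MEM Earle's with 1% final inactivated FCS added, with or without serial compound dilutions. Viability read by MTT after 3–4 days at 37 °C. EC50 is the concentration giving 50% protection from cytopathogenicity.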

Series [6] has as its system Vero. In words: Cytotoxicity against african green monkey Vero 76 cells by crystal violet staining. The series is classed as cell-based. The settings on record: chlorocebus sabaeus, vero. An outline of the steps:
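Mock-infected Vero 76 seeded at 4 × 10^5 cells/mL, run in parallel with plaque assays, with or without serial compound dilutions. Cell number of monolayers determined by crystal violet staining. CC50 = concentration reducing viable cell number 50%.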

Series [7] deals with Coxsackievirus B2. In words: Antiviral activity against Coxsackie virus type B2 virus infected in african green monkey Vero-76 cells after 3 days by plaque reduction assay. In kind it is functional, organism-based. The note with it: Enterovirus B, Vero 76, 72 h. An outline of the steps: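 Vero 76 cells seeded at 2 × 10^5 cells/well, grown overnight to confluence at 37 °C in 5% CO2, then infected at 50–100 PFU/well. Unadsorbed virus removed. Overlay of DMEM with 1% inactivated FCS and 0.75% methylcellulose, with or without serial compound dilutions. After 3 days at 37 °C, fixed and stained with crystal violet in PBS/50% ethanol; plaques counted. EC50 is the concentration reducing plaque number by 50%.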
A general note: Plaques are areas of infected cells; plaque reduction assays count them against a control.

In series [8] the test system is Respiratory syncytial virus. In words: Antiviral activity against Respiratory syncytial virus A2 infected in Vero-76 cells after 5 days by plaque reduction assay. In kind it is functional, organism-based. The settings on record: human respiratory syncytial virus, A2, Vero 76, 120 h.
For series [9], the system named is Human alphaherpesvirus 1. In words: Antiviral activity against HSV1 infected in Vero-76 cells after 3 days by plaque reduction assay. The series is classed as functional, organism-based. The note with it: Human alphaherpesvirus 1, Vero 76, 72 h.
A short description of series [10]: Cytotoxicity against hamster BHK21 cells assessed as reduction in cell viability after 48 to 96 hrs by MTT assay. The series is classed as cell-based, Mesocricetus auratus, BHK-21. The note with it: bhk-21. An outline of the steps: as §1
For orientation: Tetrazolium assays rely on reduction of a dye to a coloured formazan, in cell work by metabolically active cells.

Series [11] relates to Poliovirus 1. In words: Antiviral activity against Human poliovirus 1 strain Sabin after 2 days by plaque reduction assay. The series is classed as functional. The note with it: for EC50: Enterovirus C, 48 h.
Series [12] has as its system Human immunodeficiency virus 1. In words: Antiviral activity against HIV1 infected in human MT4 cells assessed as inhibition of virus-induced cytopathicity after 4 days by MTT assay. In kind it is functional, organism-based.
The test system of series [13] is Vesicular stomatitis virus. In words: Antiviral activity against Vesicular stomatitis virus after 2 days by plaque reduction assay. The series is classed as functional, organism-based.
Series [14] concerns Vaccinia virus. In words: Antiviral activity against Vaccinia virus after 3 days by plaque reduction assay. The series is classed as functional, organism-based. The note with it: Orthopoxvirus vaccinia.

The source made the active and inactive calls. Where only a bound is given, the exact number is not on record here.

By CC50 is commonly meant the concentration giving 50% cytotoxicity. For orientation: EC50 means the concentration that produces a half-maximal response. Take `c1ccc(/N=N/c2ccc(NC[C@@H]3CCCN4CCCC[C@H]34)c3c2CCCC3)cc1`: the CC50 in series [1] was 100 µM; in series [2] it was over 100 µM; in series [6] it was 80 µM; in series [10], over 100 µM. In addition, the EC50 is 30 µM in series [3]; at least 100 µM in series [4]; over 100 µM in series [5]; over 80 µM in series [7]; over 80 µM in series [8]; over 80 µM in [9]. The outcome in [11], in series [13] and in series [14] was inactive. Moreover, in series [12], the inhibition result is “inactive”.

Turning to `CN(C)CCCN(/N=N/c1c(F)cccc1F)c1ccccc1`, the CC50 in series [1] was determined as 23 µM; in series [2] it was 45 µM; in series [6], 25 µM; in series [10] it was 52 µM. The EC50 in series [3] is over 45 µM; in series [4], 20 µM; in [5], over 52 µM; in series [7] it was 9 µM; in [8], at least 25 µM; in series [9], 12 µM. In addition, the EC50 in series [11] was over 25 µM. In [12], the inhibition result is “inactive”. Besides, the result in [13] and in series [14] was inactive.

Turning to `CN(/N=N/c1cccc([N+](=O)[O-])c1)c1ccccc1`, the CC50 is over 100 µM in series [1], 82 µM in series [2], over 100 µM in [6] and over 100 µM in series [10]. Besides, the concentration for a half-maximal effect (EC50) in series [3] was over 82 µM; in [4], over 100 µM; in series [5] it was 33 µM; in series [7], over 100 µM; in series [8], 15 µM; in series [9], over 100 µM. This molecule also yielded an EC50 in [11] of 29 µM. In addition, the inhibition entry in series [12] was “inactive”. The outcome in [13] and in series [14] was inactive.

For `Cc1c(/N=N/c2cccc(C(F)(F)F)c2)ccc(NC[C@@H]2CCCN3CCCC[C@H]23)c1C`, the CC50 in [1] is 77 µM; in series [2], 52 µM; in series [6] it was 80 µM; in series [10], at least 100 µM. For the same molecule, the EC50 in series [3] is 7 µM; in [4] it was over 100 µM; in series [5], over 100 µM; in series [7], over 80 µM; in series [8] it was over 80 µM; in series [9], over 80 µM. Further, the outcome in [11], in [13] and in [14] was inactive. In addition, the inhibition entry in [12] was “inactive”.

Take `CN(C)CCCNc1ccc(/N=N/c2cc(F)ccc2F)cc1`: the CC50 in series [1] stood at 16 µM; in series [2] it was 59 µM; in series [6], 30 µM; in series [10], 33 µM. The EC50 in series [3] was 9 µM; in series [4], 12 µM; in series [5], over 33 µM; in [7], over 30 µM; in [8], over 30 µM; in [9], 12 µM. Moreover, the outcome in [11], in [13] and in series [14] was inactive. In series [12], the inhibition entry is “inactive”.

For the molecule `Fc1ccc(F)c(/N=N/Nc2cc(F)ccc2F)c1`, the CC50 was at least 100 µM in series [1], over 100 µM in series [2], at least 100 µM in series [6] and over 100 µM in [10]. Moreover, the EC50 in series [3] is over 100 µM; in series [4] it was over 100 µM; in series [5] it was over 100 µM; in series [7] it was 50 µM; in [8], 8 µM; in series [9], over 100 µM. In series [11], this molecule returned an EC50 of over 100 µM. In addition, the inhibition entry in [12] is “inactive”. Besides, the result in [13] and in [14] was inactive.

In the case of `Fc1ccc(/N=N/c2ccc(NC[C@@H]3CCCN4CCCC[C@H]34)c3c2CCCC3)c(F)c1`, the CC50 in series [1] came out at 51 µM; in [2], 11 µM; in series [6], 15 µM; in series [10], 9 µM. Also, the EC50 is over 11 µM in [3]; over 9 µM in [4]; over 9 µM in series [5]; over 15 µM in series [7]; over 15 µM in [8]; over 15 µM in [9]. Further, the outcome in [11], in [13] and in series [14] was inactive. In addition, the inhibition entry in series [12] is “inactive”.

For the molecule `CN(C)CCCNc1ccc(/N=N/c2cccc([N+](=O)[O-])c2)cc1`, the CC50 in [1] was found to be 14 µM; in series [2] it was 33 µM; in [6], 25 µM; in series [10], 20 µM. In addition, the EC50 in [3] was 16 µM; in [4], 7 µM; in series [5] it was over 20 µM; in series [7] it was 11 µM; in series [8], over 25 µM; in series [9], 6 µM. The outcome in [11], in series [13] and in [14] was inactive. Also, in [12], the inhibition result is “inactive”.

`O=c1cnn([C@@H]2O[C@H](CO)[C@@H](O)[C@H]2O)c(=O)[nH]1` [6-AZAURIDINE]: the CC50 in series [2] is over 100 µM; in series [6], 20 µM; in series [10], over 100 µM. Further, the EC50 was over 100 µM in [3]; over 100 µM in series [5]; over 20 µM in [7]; over 20 µM in series [9]; over 20 µM in series [11].

As to `c1ccc(/N=N/Nc2ccccc2)cc1`, the EC50 in [3] was over 100 µM; in series [4] it was over 100 µM; in [5], over 100 µM; in [7], over 90 µM; in series [8], at least 90 µM; in series [9] it was over 90 µM. Moreover, the EC50 in series [11] is over 90 µM. In series [12], the inhibition entry is “inactive”. For the same molecule, the result in series [13] and in [14] was inactive.

Turning to `CN(C)CCCN(/N=N/c1ccccc1)c1ccccc1`, the CC50 in series [1] stood at 33 µM; in series [2] it was 95 µM; in [6], 35 µM; in series [10], 50 µM. The EC50 was at least 95 µM in series [3]; over 50 µM in series [4]; over 50 µM in series [5]; 6 µM in [7]; over 35 µM in [8]; 12 µM in series [9]. Further, the EC50 in series [11] was over 35 µM. The inhibition result in series [12] was “inactive”. Moreover, the result in [13] and in [14] was inactive.

Consider `CN(C)CCCNc1ccc(/N=N/c2ccc([N+](=O)[O-])cc2)cc1`, for which the CC50 in series [1] was 19 µM; in [2], over 100 µM; in series [6], 60 µM; in [10], over 100 µM. In addition, the EC50 was over 100 µM in series [3]; over 100 µM in [4]; over 100 µM in series [5]; over 60 µM in [7]; over 60 µM in [8]; over 60 µM in series [9]. Moreover, the result in [11], in series [13] and in series [14] was inactive. In [12], the inhibition result was “inactive”.

With `COc1c(C)c2c(c(O)c1C/C=C(\C)CCC(=O)O)C(=O)OC2` [MYCOPHENOLIC ACID], the CC50 in series [1] was 0.2 µM; in series [2] it was 42 µM; in [6] it was at least 13 µM; in [10] it was over 100 µM. Further, the EC50 in series [3] was over 42 µM; in [4], over 100 µM; in series [5] it was over 100 µM; in series [7], over 13 µM; in series [8], 0.6 µM; in series [9], over 13 µM. Besides, in [11], the EC50 is over 13 µM.
